From ChEMBL document CHEMBL3399972, “Structure-activity relationships of a novel pyranopyridine series of Gram-negative bacterial efflux pump inhibitors” (Bioorg Med Chem, 2015)
≈ marks a conversion by molar mass, not a printed value. Calls of active or inactive are those of the source.

Legend:
Escherichia coli [1] = assay: Antibacterial activity against Escherichia coli at 100 uM; assay type: functional, organism-based
Escherichia coli [2] = assay: Inhibition of multidrug resistance efflux pump in Escherichia coli assessed as concentration required to reduce levofloxacin MIC by 4-fold by checkerboard assay
Escherichia coli [3] = assay: Inhibition of multidrug resistance efflux pump in wild-type Escherichia coli AB1157 assessed as concentration required to reduce piperacillin MIC by 4-fold by checkerboard assay
HeLa = assay: Cytotoxicity against human HeLa cells; assay type: cell-based
[4] = Aqueous solubility of the compound by nephlometric method; assay type: physicochemical
Outline: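 Maximum solubility in water, measured by nephelometry.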

[5] = Inhibition of mouse liver microsome CYP3A4 at 3 uM after 10 mins by luminescence assay; assay type: ADME; conditions: microsomes
[6] = Metabolic stability in human liver microsomes assessed as compound remaining at 25 uM after 60 mins by HPLC analysis in presence of NADPH; assay type: ADME; conditions: read-out: Stability
Outline: (§1)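 Human or mouse liver microsomes at 0.5 mg/mL in 100 mM potassium phosphate pH 7.4 with 3 mM MgCl2, test compound 25 µM final, with or without (control) 2 mM NADPH; 37 °C for one hour, then stopped with equal volume acetonitrile containing 0.1% trifluoroacetic acid. Value: peak area with NADPH relative to no-NADPH control, as percent remaining.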

[7] = Metabolic stability in mouse liver microsomes assessed as compound remaining at 25 uM after 60 mins by HPLC analysis in presence of NADPH; assay type: ADME; conditions: read-out: Stability; outline: as §1
Escherichia coli [8] = assay: Inhibition of lactose permease-dependent [3H]TMG uptake in Escherichia coli HN1157 up to 20 uM
Outline: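 Proton motive force probed in E. coli HN1157 by LacY permease-mediated accumulation of [methyl-3H] thiogalactopyranoside (stock 1 mCi/ml, 7 Ci/mmol), compounds tested at concentrations up to 20 µM.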

| Structure (SMILES) | Activity (Escherichia coli [1]) | INH (Escherichia coli [2]) | INH (Escherichia coli [3]) | CC50 (HeLa) | solubility kinetic [4] | inhibition (INH) [5] | remaining at 1 h, 25 µM [6] | remaining at 1 h, 25 µM [7] | inhibition (Escherichia coli [8]) |
| --- | --- | --- | --- | --- | --- | --- | --- | --- | --- |
| COCCN1CCN(c2nc(SCCc3cccc(F)c3)c(C#N)c3c2COC(C)(C)C3)CC1 | inactive | > 100 µM | 6.3 µM | 37.9 µM |  |  |  |  |  |
| CC1(C)Cc2c(C#N)c(SCCc3ccc(F)cc3)nc(N3CCOCC3)c2CO1 | inactive | 6.3 µM | 3.1 µM | 59 µM |  |  |  |  |  |
| CN1CCCN(c2nc(SCCc3ccccc3)c(C#N)c3c2COC(C)(C)C3)CC1 | inactive | 12.5 µM | 25 µM | 16.4 µM |  |  |  |  |  |
| COCCN1CCN(c2nc(SCCc3ccccc3)c(C#N)c3c2COC(C)(C)C3)CC1 | inactive | 6.3 µM | 0.4 µM | 34.2 µM | 50 µM (≈ 23.3 µg/mL) | 18% | 0% | 0% |  |
| CC1(C)Cc2c(C#N)c(SCCc3nnn[nH]3)nc(N3CCOCC3)c2CO1 | inactive | > 100 µM | > 100 µM | 30.2 µM |  |  |  |  |  |
| CC1(C)Cc2c(C#N)c(SCCc3cccc(-c4nnn[nH]4)c3)nc(N3CCOCC3)c2CO1 | inactive | > 100 µM | 12.5 µM | 20.7 µM |  |  |  |  |  |
| CC1(C)Cc2c(C#N)c(SCc3ccccc3)nc(N3CCOCC3)c2CO1 | inactive | > 100 µM | > 100 µM |  |  |  |  |  | inactive |
| CN1CCN(c2nc(SCCc3ccccc3)c(C#N)c3c2COC(C)(C)C3)CC1 | inactive | 6.3 µM | 6.3 µM | 14.4 µM |  |  |  |  |  |
| CC1(C)Cc2c(C#N)c(SCCCc3ccccc3)nc(N3CCOCC3)c2CO1 | inactive | > 100 µM | > 100 µM |  |  |  |  |  |  |
| CC1(C)Cc2c(C#N)c(SCCC#N)nc(N3CCOCC3)c2CO1 | inactive | > 100 µM | > 100 µM | > 100 µM |  |  |  |  |  |
| COCCN1CCN(c2nc(SCCc3cccnc3)c(C#N)c3c2COC(C)(C)C3)CC1 | inactive | > 100 µM | 25 µM | > 100 µM |  |  |  |  |  |
| N#Cc1c(SCCc2ccccn2)nc(N2CCOCC2)c2c1CCOC2 | inactive | > 100 µM | > 100 µM |  |  |  |  |  |  |
| COc1cccc(CCSc2nc(N3CC(C)OC(C)C3)c3c(c2C#N)CC(C)(C)OC3)c1 (stereo not given) | inactive | 9.4 µM | 1.6 µM | > 100 µM |  |  |  |  |  |
| COCCN1CCN(c2nc(SCCc3cccc(Br)c3)c(C#N)c3c2COC(C)(C)C3)CC1 | inactive | 12.5 µM | 2.8 µM | 75.1 µM |  |  |  |  |  |
| COCCN1CCN(c2nc(SCCOc3ccccc3)c(C#N)c3c2COC(C)(C)C3)CC1 | inactive | > 100 µM | 12.5 µM | 33.9 µM |  |  |  |  |  |
| CC(=O)Oc1cccc(CCSc2nc(N3CCOCC3)c3c(c2C#N)CC(C)(C)OC3)c1 | inactive | 1.6 µM | 1.6 µM | 48.3 µM |  |  |  |  |  |
| N#Cc1c(SCCc2ccccc2)nc(N2CCOCC2)c2c1CCOC2 | inactive | > 100 µM | > 100 µM |  |  |  |  |  |  |
| COc1ccc(CCSc2nc(N3CCOCC3)c3c(c2C#N)CC(C)(C)OC3)cc1OC | inactive | 1.3 µM | 0.8 µM | 69.4 µM | 25 µM (≈ 11.7 µg/mL) | 49% | 21% | 5% |  |
| CC1CN(c2nc(SCCc3ccc(NC(=O)C(F)(F)F)cc3)c(C#N)c3c2COC(C)(C)C3)CC(C)O1 (stereo not given) | inactive | 1.6 µM | 1.6 µM | 64 µM | 12.5 µM (≈ 6.86 µg/mL) | 66% | 90% | 0% |  |
| CC1(C)Cc2c(C#N)c(SCCc3ccccc3F)nc(N3CCOCC3)c2CO1 | inactive | > 100 µM |  | > 100 µM |  |  |  |  |  |
| CC1(C)Cc2c(C#N)c(S(=O)(=O)CCc3ccccc3)nc(N3CCOCC3)c2CO1 | inactive | > 100 µM | > 100 µM |  |  |  |  |  |  |
| CC1(C)Cc2c(C#N)c(SCCc3coc4ccccc34)nc(N3CCOCC3)c2CO1 | inactive | > 100 µM | 6.3 µM | > 100 µM |  |  |  |  |  |
| CC1(C)Cc2c(C#N)c(SCC(O)c3ccccc3)nc(N3CCOCC3)c2CO1 (stereo not given) | inactive | > 100 µM | > 100 µM |  |  |  |  |  |  |
| CC1(C)Cc2c(C#N)c(SCCc3ccccc3)nc(N3CCCNCC3)c2CO1 | inactive | 12.5 µM | 12.5 µM | 20.3 µM |  |  |  |  |  |
| CC1(C)Cc2c(C#N)c(SCC(=O)c3ccccc3)nc(N3CCOCC3)c2CO1 | inactive | > 100 µM | > 100 µM |  |  |  |  |  |  |

| Structure (SMILES) | Activity (Escherichia coli [1]) | INH (Escherichia coli [2]) | INH (Escherichia coli [3]) | CC50 (HeLa) | solubility kinetic [4] | inhibition (INH) [5] | remaining at 1 h, 25 µM [6] | remaining at 1 h, 25 µM [7] | inhibition (Escherichia coli [8]) |
| --- | --- | --- | --- | --- | --- | --- | --- | --- | --- |
| CC1(C)Cc2c(C#N)c(SCCc3cccnc3)nc(N3CCOCC3)c2CO1 | inactive | 25 µM | 3.1 µM | > 100 µM |  |  |  |  |  |
| CC1(C)Cc2c(C#N)c(SCCc3ccccc3)nc(N3CCCOCC3)c2CO1 | inactive | > 100 µM | 1.6 µM | > 100 µM |  |  |  |  |  |
| COc1ccc(CCSc2nc(N3CCOCC3)c3c(c2C#N)CC(C)(C)OC3)cc1 | inactive | 6.3 µM | 3.1 µM | > 100 µM |  |  |  |  |  |
| COc1ccccc1CCSc1nc(N2CCOCC2)c2c(c1C#N)CC(C)(C)OC2 | inactive | 3.1 µM | 3.1 µM | > 100 µM |  |  |  |  |  |
| CC1(C)Cc2c(C#N)c(SCCc3ccccc3)nc(N3CCCC3)c2CO1 | inactive | > 100 µM | > 100 µM | 20.2 µM |  |  |  |  |  |
| CC1(C)Cc2c(C#N)c(SCCc3ccccn3)nc(N3CCOCC3)c2CO1 | inactive | 50 µM | 25 µM | 78.1 µM |  |  |  |  |  |
| COCCN1CCN(c2nc(SCCc3cccc(OC)c3)c(C#N)c3c2COC(C)(C)C3)CC1 | inactive | 6.3 µM | 4.7 µM | 46.5 µM |  |  |  |  |  |
| CC1(C)Cc2c(C#N)c(SCCc3cccc(F)c3)nc(N3CCOCC3)c2CO1 | inactive | > 100 µM | 4.7 µM | > 100 µM |  |  |  |  |  |
| CC1CN(c2nc(SCCc3ccc(NS(C)(=O)=O)cc3)c(C#N)c3c2COC(C)(C)C3)CC(C)O1 (stereo not given) | inactive | 6.3 µM | 6.3 µM | 67 µM |  |  |  |  |  |
| CC1(C)Cc2c(C#N)c(SCCc3c[nH]c4ccccc34)nc(N3CCOCC3)c2CO1 | inactive | 12.5 µM | 2.4 µM | 44.8 µM |  |  |  |  |  |
| CC1(C)Cc2c(C#N)c(SCCc3ccc(S(=O)(=O)O)cc3)nc(N3CCOCC3)c2CO1 | inactive | > 100 µM | > 100 µM | 17.2 µM |  |  |  |  |  |
| CC1(C)Cc2c(c(N3CCOCC3)nc(SCCc3ccccc3)c2C(=N)NO)CO1 | inactive | > 100 µM | > 100 µM |  |  |  |  |  |  |
| CC1(C)Cc2c(C#N)c([S+]([O-])CCc3ccccc3)nc(N3CCOCC3)c2CO1 (stereo not given) | inactive | > 100 µM | > 100 µM |  |  |  |  |  |  |
| CC1(C)Cc2c(C#N)c(SCCc3ccccc3)nc(N3CCSCC3)c2CO1 | inactive | > 100 µM | 1.6 µM | > 100 µM |  |  |  |  |  |
| CC1(C)Cc2c(C#N)c(SCCc3cccc(Cl)c3)nc(N3CCOCC3)c2CO1 | inactive | 3.1 µM | 3.1 µM | > 100 µM |  |  |  |  |  |
| CCN(CC)c1nc(SCCc2ccccc2)c(C#N)c2c1COC(C)(C)C2 | inactive | > 100 µM | 6.3 µM | 38.2 µM |  |  |  |  |  |
| CC1CN(c2nc(SCCc3ccccc3)c(C#N)c3c2COC(C)(C)C3)CC(C)O1 (stereo not given) | inactive |  |  | > 100 µM |  |  |  |  |  |
| CC1(C)Cc2c(C#N)c(SCCc3cccc(C#N)c3)nc(N3CCOCC3)c2CO1 | inactive | 12.5 µM | 3.9 µM | > 100 µM |  |  |  |  |  |
| CC1(C)Cc2c(c(N3CCOCC3)nc(SCCc3ccccc3)c2C(N)=O)CO1 | inactive | > 100 µM | > 100 µM |  |  |  |  |  |  |
| COCCN1CCN(c2nc(SCCc3ccccc3F)c(C#N)c3c2COC(C)(C)C3)CC1 | inactive | 12.5 µM | 9.4 µM | 30.6 µM |  |  |  |  |  |
| COCCN1CCN(c2nc(SCCc3ccccn3)c(C#N)c3c2COC(C)(C)C3)CC1 | inactive | 12.5 µM | 3.1 µM | > 100 µM | ≥ 100 µM | 14% | 0% | 3% |  |
| COCCN1CCN(c2nc(SCCc3ccncc3)c(C#N)c3c2COC(C)(C)C3)CC1 | inactive | 6.3 µM | 50 µM | 95.9 µM |  |  |  |  |  |
| CN(C)c1nc(SCCc2ccccc2)c(C#N)c2c1COC(C)(C)C2 | inactive | > 100 µM | 9.4 µM | 57.4 µM |  |  |  |  |  |
| CC1CN(c2nc(SCCc3ccc(NC(=O)C(C)(C)C)cc3)c(C#N)c3c2COC(C)(C)C3)CC(C)O1 (stereo not given) | inactive | > 100 µM | > 100 µM | > 100 µM |  |  |  |  |  |
